APP 5'UTR act – activates APP 5'UTR luciferase reporter; SH-SY5Y APP 5'UTR luciferase reporter, luminescence; zero percent = DMSO vehicle wells; activation, % at 2 µM; 190,000 compounds, 1% hits;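 active = activation above a set limit, based on mean plus 3 SD of controls, cut at about 140% in these data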
STAT3 inh – inhibitors of IL-6 induced STAT3 signaling; U3A cells, IL-6 STAT3-luciferase reporter, luminescence; host cell line lacks STAT1; 190,000 compounds, 0.89% hits; inhibition, % at 5.5 µM; AID 862;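 active = inhibition above the mean inhibition across all screened compounds plus 3 SD, cut at about 44% in these data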
STAT1 inh – STAT1 signaling inhibition; NIH 3T3 STAT1-luciferase reporter, IFN-gamma, luminescence; 200,000 compounds, 0.35% hits; AID 920; inhibition, % at 5.5 µM;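 active = inhibition above a set limit, the mean inhibition across all tested compounds plus 3 SD, cut at about 34% in these data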
NF-kB expr up – compounds increasing NF-kB expression in human neuronal cells; NF-kB reporter expression; hits give high values; fold change at 12.5 µM; 190,000 compounds, 1.6% hits; AID 1239; in the data active = fold change above about 3.3
STAT3 act – STAT3 signaling activation; U3A cells, IL-6 STAT3-luciferase reporter, luminescence; 100% = signal with IL-6 EC80 alone; 190,000 compounds, 0.91% hits; activation (% of control), % at 5.6 µM; AID 871;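 active = activation above the screen-wide mean of compound activation plus 3 SD, cut at about 130% in these data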
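Material: human STAT1-deficient U3A cells with stable STAT3-luciferase reporter / Probe or stimulus: IL-6 stimulus at 33 ng/mL final / Schedule: 1 h compound pre-exposure, 6 h IL-6 stimulation, 37 °C / Technique: luminescence / Read-out basis: percent of IL-6-only median luminescence / Control set: IL-6-only high control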
STAT1 activator – increases IFN-gamma driven STAT1 reporter signal. NIH 3T3 STAT1-luciferase reporter, luminescence; 100% = IFN-gamma alone, no compound. 200,000 compounds, 2.6% hits. activation (% of control), % at 5.5 µM;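 active = activation above the screen-wide mean activation plus 3 SD, cut at about 130% in these data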
Each line names hits and unclear results; the compound was inactive in the other large screens. Only some compounds are listed: those with a hit (about 4.9% of all), similar ones and a draw of the others.

c1ccc(-c2cn3nc4c(nc3n2)CCCC4)cc1	APP 5'UTR act 148.5, STAT3 inh 87.3, STAT1 inh 52.7
CCc1ccccc1NC(=O)CCCSc1nc2ccccc2s1	none
CC(C)CC(NC(=O)C(COCc1ccccc1)NC(=O)OC(C)(C)C)C(=O)NN (configuration not stated)	none
O=C(CCCN1C(=O)CCC1=O)Nc1ccc2c(c1)OCO2	none
Cc1nn(CC(=O)NCc2ccc(-n3cccn3)cc2)c(C)c1[N+](=O)[O-]	none
Cc1c(=O)n(OCc2ccccc2F)c2ccccc2[n+]1[O-]	NF-kB expr up 5.2
NNc1nc(-c2ccccc2Cl)nc2sc3c(c12)CCCC3	NF-kB expr up 3.3
CC(C1CC1)N(Cc1ccccc1)C(=S)Nc1ccccc1Cl (configuration not stated)	none
CC(C)N(Cc1nc(-c2ccc3c(c2)OCO3)no1)Cc1nccn1C	none
COC(=O)c1ccc(C(=O)NC(=S)Nc2ccc3nc(SC)sc3c2)cc1	none
CCOC(=O)Cn1c(C)c(C#N)c2ccccc21	none
COc1ccc(-c2cc3nnc(-c4ccccc4)nc3s2)cc1	STAT1 activator 135
CCc1ccc(-c2csc(NC(=O)COC(=O)CCc3nc4ccccc4s3)n2)cc1	STAT1 activator 131
CCN1CCN(CC(=O)c2c[nH]c3ccccc23)CC1	STAT3 act 133
COc1ccc(CSc2nnc3[nH]c(=O)cc(N)n23)cc1	none
COc1ccc(C(=O)CSc2nc3ccc([N+](=O)[O-])cc3[nH]2)cc1	none
O=C(Nc1ccccc1)N1CCN(S(=O)(=O)c2ccccc2)CC1	none
CC(C)c1ccc(NC(=O)c2cccc(Br)c2)cc1	STAT1 activator 140
Cc1cccn2cc(-c3ccc(Cl)cc3)nc12	APP 5'UTR act 254.4, NF-kB expr up 9.6
CCOc1cc(/C=N/NC(=O)CNc2cccc(C)c2)ccc1OC(=O)c1ccccc1	none
O=C(CC1NCCNC1=O)Nc1ccc([N+](=O)[O-])cc1 (configuration not stated)	none
CCSc1ncc(/C=N/Nc2ccc(Cl)cc2)n1C	NF-kB expr up 5.67, STAT3 act 149.6, STAT1 activator 160.3
C=C(C)C1Cc2c(C)nn(-c3cc(C)c4ccccc4n3)c2C1 (configuration not stated)	none (no result: NF-kB expr up)
Cc1ncoc1C(=O)Nc1ncc([N+](=O)[O-])s1	STAT1 activator 142.0
CN1/C(=C\C=O)C(C)(C)c2ccccc21	none
Cc1ccc(NC(=O)c2ccccc2-c2ccccc2C(=O)O)cc1	none
COCc1nnc(NC(=O)c2ccc(OC)cc2OC)s1	NF-kB expr up 4.4
CC1CCCN(C(=S)Nc2ccc3nc4n(c(=O)c3c2)CCCCC4)C1 (configuration not stated)	none
O=C(Nc1ccc(-c2cn3ccccc3n2)cc1)c1cccs1	APP 5'UTR act 136, STAT1 activator 134
O=C(CCNS(=O)(=O)c1c(Cl)cccc1Cl)OCC(=O)c1ccccc1	none
CCC(=O)Nc1cccc(NC(=S)NC(=O)c2ccc(C)cc2)c1	STAT1 activator 145
O=C(NCCn1ccc2ccccc21)c1ccc2c(c1)OCO2	APP 5'UTR act 150, NF-kB expr up 5.7, STAT1 activator 139
CCOc1ccc(C(=O)CSc2nnc3ccccn23)cc1	NF-kB expr up 4.1, STAT1 activator 141
COc1cccc(-c2nc(=S)c3c(o2)CCCC3)c1	APP 5'UTR act 170, STAT1 activator 144
O=C(Nc1ccccc1)Nc1ccc2ncoc2c1	STAT1 activator 132.4
Cc1c(NC(=O)COC(=O)c2cc(-c3ccc(-c4ccccc4)cc3)nc3ccccc23)c(=O)n(-c2ccccc2)n1C	NF-kB expr up 4.1, STAT1 activator 146
COc1ccccc1CC(=O)Nc1ccc2c(c1)C(=O)NC2=O	none
COc1ccccc1NC(NC(=O)c1cccnc1)C(Cl)(Cl)Cl (configuration not stated)	none (no result: NF-kB expr up)
Cn1c2ccccc2c2ncn(Cc3ccco3)c(=O)c21	none
CCc1ccc(-c2cn3nc(C)c(C)nc3n2)cc1	STAT3 inh 110.5, STAT1 inh 85.1
Cc1csc(NC(=O)CSc2nsc(SCC(=O)Nc3nc(C)cs3)c2C#N)n1	STAT1 activator 132.0
Fc1ccc2c(Cl)c(-c3nnc(-c4cccs4)o3)sc2c1	APP 5'UTR act 146
COc1cccc(/C=N/Nc2ncnc(N)c2[N+](=O)[O-])c1OC	STAT3 inh 86, STAT1 inh 59
Clc1ccc(-c2cc(CSc3cccc(Cl)c3)on2)cc1	none (no result: APP 5'UTR act)
O=C(Nc1nnc(-c2ccccc2Cl)o1)c1ccco1	none
CC(C)CN(C(=O)CN1CCc2ccccc21)c1c(N)n(CC(C)C)c(=O)[nH]c1=O	STAT3 act 133.0
CCCCN(CC(=O)NCCOC)C(=O)Cn1nnc2ccccc21	none
Cc1ccc2nc(SCC(=O)N/N=C/c3ccco3)cc(C)c2c1	none
O=C(Nc1ccc2nn(-c3ccccc3)nc2c1)c1cccs1	STAT1 activator 136
Cc1cc(NC(=O)c2noc3c2CCc2ccccc2-3)n(-c2ccccc2)n1	none
CC1CCCC(C)N1C(=O)COc1ccc([N+](=O)[O-])cc1Cl (configuration not stated)	none (no result: NF-kB expr up)
Cn1c(=NC(=O)c2ccco2)sc2ccccc21	APP 5'UTR act 156, NF-kB expr up 4.6
COc1ccc(Nc2nc(C)c(-c3ccccc3)s2)cc1	STAT1 activator 156
COc1ccc(-c2csc(NCc3ccco3)n2)cc1	APP 5'UTR act 158, NF-kB expr up 6.2, STAT1 activator 135
CCOC(=O)c1sc(NC(=O)Nc2ccc(Cl)cc2)cc1C	none
COC(=O)c1c(NC(=O)COC(=O)Cn2cnc3ccccc32)sc2c1CCCC2	none
O=C(/C=C/c1ccccc1)/C=C/c1ccccc1	none
COc1ccc(-c2[nH]ncc2N=Nc2ccccc2)cc1	STAT1 activator 130
COc1ccc(S(=O)(=O)N(C)C)cc1NC(=O)Cc1c[nH]c2ccccc12	STAT3 act 133
CCc1ccc(NC(=O)c2cc(-c3cccs3)on2)cc1	STAT1 activator 136
O=C(NCc1ccco1)C1CCN(c2ccc(S(=O)(=O)N3CCOCC3)cc2[N+](=O)[O-])CC1	none
COc1cc(SC)ccc1C(=O)Nc1ncc(C)s1	STAT3 inh 100, STAT1 inh 90
C/C(=N\OC(=O)NC1CCCCC1)c1sc(-c2ccccc2)nc1C	none
Cc1ccc(N=Nc2c(O)n(CN3CCOCC3)c3ccccc23)cc1	APP 5'UTR act 167, STAT3 act 137, STAT1 activator 163
CC(C)OC(=O)c1ccc(NC(=O)c2ccco2)cc1	none
Cc1ccc(C(=O)Nc2ccc3c(c2)CCC3)o1	NF-kB expr up 7.8, STAT1 activator 137
